CHO parental Ca = ATP-evoked calcium signal inhibitors, parental CHO, primary screen, counter-screen for OX1R antagonist project, cell-based, fluorescence, Fluo-8 calcium dye | parental CHO-K1, ATP-induced calcium, Fluo-8 fluorescence | inhibition, % at 5.6 µM | hit rate 0.63% among 330,000 | AID 463079, 2010;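 active = inhibition above that plate's mean sample inhibition plus 3 SD, cut at about 26% in these data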
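test system = CHO parental line | reagent = ATP stimulus | measured by = intracellular calcium via Fluo-8 no-wash fluorescent dye | control set = ATP and no-ATP DMSO wells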
OX1R antag-1 = OX1R (HCRTR1) antagonists, primary screen, fluorescence, CHO/OX1R cells, Fluo-8 calcium, orexin A. Fluo-8 calcium fluorescence. inhibition, % at 5 µM. AID 434989, 2010. hit rate 0.43% among 330,000;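 active = inhibition above its plate's threshold, mean inhibition of all tested compounds on the plate plus 3 SD, cut at about 37% in these data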
OX1R antag-2 = antagonists of human orexin 1 receptor (OX1R); Orexin/Hypocretin receptor type 1 (Homo sapiens), O43613; hit rate 1.8% among 330,000; OX1R-expressing cells, FRET antagonist read-out; inhibition, % at 6.6 µM; in the data active = inhibition mostly above about 38%, no sharp cut-off; inactive = mostly below about 40%
GPR7 antagonist = GPR7 receptor antagonists, primary screen, cell-based, fluorescence, single concentration | AID 1861, 2009 | GPR7-expressing cells, fluorescence antagonist assay | hit rate 1.1% among 290,000 | Neuropeptides B/W receptor type 1 (Homo sapiens), P48145 | inhibition, % at 4.4 µM; in the data active = inhibition above about 16%, passing the limit was not always enough;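 note: cells stimulated with the agonist NPW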
Target sequence (P48145 whole entry, looked up): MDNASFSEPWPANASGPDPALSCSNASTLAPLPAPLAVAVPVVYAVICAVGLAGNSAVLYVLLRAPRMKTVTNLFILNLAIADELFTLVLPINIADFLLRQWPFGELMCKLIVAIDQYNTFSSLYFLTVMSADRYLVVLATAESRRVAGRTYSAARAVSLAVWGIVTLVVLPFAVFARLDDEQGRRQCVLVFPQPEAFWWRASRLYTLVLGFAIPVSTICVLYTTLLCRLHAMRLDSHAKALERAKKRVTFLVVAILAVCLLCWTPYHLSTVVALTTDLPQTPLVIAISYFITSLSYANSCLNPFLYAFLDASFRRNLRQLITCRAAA
TAAR1 agonist = human TAAR1 agonists, primary screen, Fluo-8 calcium fluorescence, CHO RD-HGA16 cells. activation, % at 3 µM. hit rate 0.99% among 360,000. Trace amine-associated receptor 1 (Homo sapiens), Q96RJ0. AID 624467, 2012. vehicle wells 0%, saturating PEA agonist 100%;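 active = activation above the mean activation of all test compounds in the run plus 3 SD, cut at about 38% in these data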
Target sequence (Q96RJ0 whole entry, looked up): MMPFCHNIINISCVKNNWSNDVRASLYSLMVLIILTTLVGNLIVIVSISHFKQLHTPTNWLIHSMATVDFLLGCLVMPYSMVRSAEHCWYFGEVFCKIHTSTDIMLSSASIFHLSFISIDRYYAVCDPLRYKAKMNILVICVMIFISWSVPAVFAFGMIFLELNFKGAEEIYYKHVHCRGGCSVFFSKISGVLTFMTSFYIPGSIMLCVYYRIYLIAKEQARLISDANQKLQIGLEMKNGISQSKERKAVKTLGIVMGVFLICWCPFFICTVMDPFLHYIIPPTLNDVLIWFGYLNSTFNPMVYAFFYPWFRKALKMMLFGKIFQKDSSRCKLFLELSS
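Test system: RD-HGA16 (CHO) cells co-expressing Gα16 and hTAAR1 / Benchmarks: DMSO vehicle as 0%, PEA at EC100 as 100% / Repeats: no replicates (n 1) / Measure: % activation from peak over basal fluorescence ratio, DMSO-to-PEA scaled / Timing: 17-24 h plating, Fluo-8 75 min 37 °C, 30 min RT / Technique: kinetic Fluo-8 calcium fluorescence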
TAAR1 antag = human TAAR1 antagonists, primary screen, Fluo-8 calcium fluorescence, CHO RD-HGA16 cells. Trace amine-associated receptor 1 (Homo sapiens), Q96RJ0. hit rate 1.5% among 360,000. inhibition, % at 3 µM. antagonist. AID 624466, 2012;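 active = inhibition above a per-plate cutoff, the mean inhibition of test compounds on that plate plus 3 SD, cut at about 49% in these data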
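System: CHO RD-HGA16 cells bearing hTAAR1. Reagent: EC80 β-phenethylamine stimulus. Schedule: seeding 17-24 h prior, 75-min 37 °C, 30-min RT dye loading. Signal: Fluo-8 intracellular calcium dye fluorescence, real-time kinetic reads. Read-out: % inhibition from peak post-agonist over basal fluorescence ratio. Benchmarks: vehicle wells and EC80 agonist wells. Replicates: n of 1.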
GPR7 antag cf = GPR7 receptor antagonists, confirmation, cell-based, fluorescence, single concentration; hit rate 52% among 2,400; GPR7-expressing cells, calcium fluorescence antagonist mode; shares compounds with GPR7 antagonist; inhibition, % at 4.4 µM; AID 1952, 2009; in the data active = inhibition above about 24%;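 note: stimulated with the GPR7 agonist NPW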
MCHR1 antag = MCHR1 antagonists in cells, counter-screen for GPR7 antagonist project, cell-based, fluorescence, human | AID 2148, 2009 | inhibition, % at 4.4 µM | shares compounds with GPR7 antagonist | MCHR1-expressing cells, fluorescence antagonist assay | hit rate 62% among 2,400; in the data active = inhibition above about 22%
A number is an active result; . = inactive; / = no result given. Compounds with a hit are over-represented: about 4.6% of the library has one in this group of screens.

SMILES | CHO parental Ca | OX1R antag-1 | OX1R antag-2 | GPR7 antagonist | TAAR1 agonist | TAAR1 antag | GPR7 antag cf | MCHR1 antag
COc1ccc(CNC(=O)C2CC(c3cccc([N+](=O)[O-])c3)=NO2)cc1 (centres undefined) | . | . | . | . | . | . | / | /
O=[N+]([O-])c1ccc(NC(=S)NCCc2ccc(F)cc2)cc1 | 34 | 48 | 65 | 33 | . | . | 75 | 67
O=C(O)c1ccc(Nc2ccc(F)c(F)c2)c([N+](=O)[O-])c1 | . | . | . | 35.6 | . | . | . | .
COc1cc(C(=O)N/N=C/c2ccc(OC(=O)c3ccccc3Cl)c(OC)c2)ccc1O | / | / | / | . | / | / | / | /
COCCn1c(C)cc(C(=O)CSc2nnc3scc(-c4ccc(Cl)cc4)n23)c1C | / | / | / | . | / | / | / | /
Cc1cc(/C=N/NC(N)=S)c(C)n1-c1cccc(Cl)c1 | . | . | . | . | . | . | / | /
Clc1ccc2[nH]c3c(NCC4CCCO4)ncnc3c2c1 (centres undefined) | 38 | . | 124 | 38 | . | 54 | . | 62
CCOC(=O)c1c(NC(=O)CSc2ncccn2)sc2c1CCN(Cc1ccccc1)C2 | / | / | / | 27 | . | . | . | 51
Cc1cccc(NC(=O)C2(c3ccc([N+](=O)[O-])cc3)CCCC2)c1 | 36 | . | . | 33 | 48 | . | 36 | 36
Cc1ccc(C(=O)N2CCN(c3ccc(NC(=O)c4ccc5c(c4)OCCO5)cc3)CC2)cc1 | . | . | . | 32 | . | . | 33 | 65
CCCNC(=O)C1(C)CCCN(C(=O)c2ccc(F)cc2Cl)C1 (centres undefined) | / | / | / | / | . | . | / | /
OC(CNCC1CCCO1)Cn1c2ccc(Cl)cc2c2cc(Cl)ccc21 (centres undefined) | . | . | . | 53 | . | . | 53 | 54
OCCN1CCN(c2cc(-c3ccccc3)c3ccccc3n2)CC1 | . | . | . | . | . | . | / | /
Cc1ccc(C)c(N2CCN(CCCNC(=O)Cn3cccc3C(=O)c3ccccc3C)CC2)c1 | . | . | . | 28.4 | . | . | 35.5 | 65.1
CCOc1ccc(NC(=S)N2CCC(NC(=O)C3CCCCC3)CC2)cc1 | . | . | . | 28 | . | . | . | .
CC(C)C1N(C(=O)CN2CCCCC2)CCN1S(=O)(=O)c1ccccc1 (centres undefined) | . | . | . | 27 | . | . | . | .
O=C(Nc1ccc(OC(F)F)c(Cl)c1)Nc1ccc2c(c1)OCO2 | 36.5 | 45.1 | . | 26.5 | . | . | . | 56.4
CCCc1nc2ccccc2c(C(=O)OCC(=O)Nc2ccc(S(=O)(=O)N3CCOCC3)cc2)c1CC | . | . | . | . | . | . | / | /
COc1ccc(CNS(=O)(=O)c2ccc(S(=O)(=O)NC3CC3)cc2)cc1 | . | . | . | 27 | . | . | . | .
CCOC(=O)CSC1=NC(=O)/C(=C/c2ccc(OC)cc2)S1 | . | . | . | 29 | / | / | 72 | 72
O=C(N/N=C/c1cccc(Oc2ccccc2)c1)c1ccc(O)cc1O | / | / | / | . | . | . | / | /
COc1ccc(N(C(=O)c2snc(C(N)=O)c2N)C(C(=O)NCc2ccccc2)c2ccc(O)cc2)cc1OC (centres undefined) | / | / | / | . | . | . | / | /
c1ccc(Cc2cnc(N3CCN(Cc4ccc5c(c4)OCCO5)CC3)nc2)cc1 | / | / | / | / | . | . | / | /
c1ccc(-c2ccccc2C2Cc3nnccc3CN2)cc1 (centres undefined) | / | / | / | / | . | . | / | /
O=S1(=O)C[C@H](N2CCC[C@@H]2CO)[C@@H](COCc2ccccc2)N1 | / | / | / | / | . | . | / | /
SMILES | CHO parental Ca | OX1R antag-1 | OX1R antag-2 | GPR7 antagonist | TAAR1 agonist | TAAR1 antag | GPR7 antag cf | MCHR1 antag
CCOC(=O)c1ccc(CNC(=O)c2cc(COc3ccccc3SC)on2)o1 | . | . | . | 44 | . | . | . | 45
CC(C)Cc1ccc(C(C)C(=O)Nc2ccccc2O)cc1 (centres undefined) | 82.2 | 100.5 | . | 69.2 | 76.8 | 92.3 | 88.8 | 93.8
C=CCNC(=O)c1cc(Cl)ccc1Cl | . | . | . | . | . | . | / | /
Cc1ccc(SC/C(O)=C(\C#N)c2nc3ccccc3s2)cc1 | . | . | . | . | . | . | / | /
COc1ccc2nc(NC(=O)CSc3cn[nH]n3)sc2c1 | . | . | . | . | . | . | / | /
c1ccc(CCCCN2C(Nc3ccccc3)=NC[C@@H]2Cc2ccccc2)cc1 | . | . | . | / | . | . | / | /
Cc1cccc(NS(=O)(=O)c2cccc3nsnc23)c1 | . | . | . | . | . | . | / | /
Cc1cc(C)cc(NC(=O)CCc2ccc(C)o2)c1 | . | . | . | 29 | . | . | . | .
Cc1ccc(-c2nnc(SCC(=O)NC3CC3)n2N)cc1 | . | . | . | . | . | . | / | /
Cc1ccc2c(c1)cc1c(=O)[nH]ncn12 | . | . | . | . | . | . | / | /
COc1ccc(Nc2nnc(-c3ccc(C(N)=O)cc3)c3ccccc23)cc1 | . | . | . | 34 | . | . | . | .
O=C(Nc1ccc(Cl)cc1)C1CC(=O)n2c(nc3ccccc32)N1 (centres undefined) | . | . | . | 23 | / | / | . | .
O=C(CCC(=O)N1CCSc2ccccc21)Nc1ccc(F)cc1 | . | . | . | 31.6 | . | . | . | .
N#Cc1cc2c(=O)n3ccccc3nc2n(-c2ccc(Cl)cc2)c1=O | . | . | . | . | . | . | / | /
CCCCNC(=O)c1ccc(N2CCOCC2)c(NS(=O)(=O)c2ccc(OC)cc2)c1 | . | . | . | . | . | . | / | /
O=C(c1ccccc1)c1cnc2ccc(Cl)cc2c1N1CCOCC1 | . | . | . | . | . | . | / | /
O=C(NC(=S)Nc1cccc2cccnc12)c1ccccc1 | . | . | . | . | . | . | / | /
Clc1ccc(-c2noc(CSc3nnc(Cc4cccs4)n3-c3ccccc3)n2)cc1 | . | . | . | 28 | . | . | . | 42
COC(=O)C1=C(C)N(Cc2cccc(C(F)(F)F)c2)C(=NCc2ccc(C(F)(F)F)cc2)NC1c1ccc(F)cc1 (centres undefined) | / | / | / | / | . | . | / | /

Bioassay records as filed in PubChem.
